Source: PubChem (Broad Institute)
This excerpt belongs to a sample that is enriched for hits.
KDM4C inh: KDM4C (human) demethylase inhibition. Q9H3R0. inhibition, % at 12.5 µM. 0.15% of 96,000 active. GST-KDM4C 2-372, H3K9me3 peptide, LANCE TR-FRET;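 active = mean replicate inhibition above about 25%, with at least 55% of replicates also reaching it, limit read from the data, passing the limit was not always enough; inconclusive = only one of those two conditions met; inactive = neither condition met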
Target sequence (Q9H3R0 2-372 limits assumed): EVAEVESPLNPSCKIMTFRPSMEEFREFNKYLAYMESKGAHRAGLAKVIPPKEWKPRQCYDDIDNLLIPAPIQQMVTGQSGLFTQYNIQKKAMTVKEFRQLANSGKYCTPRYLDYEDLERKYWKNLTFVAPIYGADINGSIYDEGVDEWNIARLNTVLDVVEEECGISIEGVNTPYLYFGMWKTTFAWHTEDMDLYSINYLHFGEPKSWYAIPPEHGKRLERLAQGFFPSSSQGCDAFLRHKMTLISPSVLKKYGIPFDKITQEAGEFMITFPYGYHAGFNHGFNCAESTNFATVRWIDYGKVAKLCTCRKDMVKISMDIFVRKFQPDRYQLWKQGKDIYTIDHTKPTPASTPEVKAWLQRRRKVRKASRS
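Material: N-terminal GST-fused human GASC-1 (KDM4C) fragment, residues 2-372. Input: 10 nM enzyme. Incubation: enzyme reaction 30 min, then detection 60 min, both room temperature. Doses: one test concentration per compound. Read-out basis: inhibition from TR-FRET ratio decrease. Detection: LANCE TR-FRET, excitation 340 nm, emissions 618 and 671 nm.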
IDH1 mut inh: blocks human IDH1 R132H reductase activity; O75874; diaphorase/resazurin fluorescence, 60 min; inhibition, % at 10 µM; 0.18% of 70,000 active; AID 624101; in the data active = inhibition above about 34%; inconclusive = no clear call, values can overlap the other calls; inactive = below about 11%
Target sequence (O75874 whole entry R132H): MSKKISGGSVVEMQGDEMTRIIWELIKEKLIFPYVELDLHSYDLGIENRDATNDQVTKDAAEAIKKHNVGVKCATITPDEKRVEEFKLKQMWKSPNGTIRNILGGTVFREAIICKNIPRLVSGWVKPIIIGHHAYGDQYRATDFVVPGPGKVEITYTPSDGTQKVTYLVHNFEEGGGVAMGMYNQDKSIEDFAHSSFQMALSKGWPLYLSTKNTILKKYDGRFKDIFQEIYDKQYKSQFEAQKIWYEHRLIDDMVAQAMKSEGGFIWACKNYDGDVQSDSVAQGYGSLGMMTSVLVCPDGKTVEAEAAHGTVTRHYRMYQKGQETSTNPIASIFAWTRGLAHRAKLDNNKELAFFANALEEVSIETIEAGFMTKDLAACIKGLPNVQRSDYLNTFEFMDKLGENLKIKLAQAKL
T cruzi growth-1: inhibitors of T. cruzi proliferation. inhibition, % at 8.34 µM. 5.9% of 77,000 active. T. cruzi beta-gal in NIH3T3, GalScreen luminescence, 90 h;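 active = mean inhibition above about 93%, with at least 55% of replicates each passing it, limit read from the data, passing the limit was not always enough; inconclusive = only one of those two conditions holds; inactive = neither condition holds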
T cruzi growth-2: blocks T. cruzi growth in NIH3T3 host cells; shares compounds with T cruzi growth-1; T. cruzi beta-gal in NIH3T3, GalScreen luminescence, 90 h; inhibition, % at 8.35 µM; 72% of 5,600 active;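 active = mean replicate inhibition above about 95% and at least 55% of replicates individually reaching it, limit read from the data; inconclusive = only one of the two criteria is met; inactive = neither criterion is met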
T cruzi growth-3: blocks T. cruzi growth in NIH3T3 host cells; inhibition, % at 2.09 µM; 21% of 5,600 active; T. cruzi beta-gal in NIH3T3, GalScreen luminescence, 90 h; AID 651740; shares compounds with T cruzi growth-1;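 active = mean inhibition above about 95%, with at least 55% of replicates also reaching it, limit read from the data; inconclusive = meets just one of the two conditions; inactive = meets neither condition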
3T3 cytotox: cytotoxicity in mouse NIH/3T3 fibroblasts; shares compounds with T cruzi growth-1; NIH/3T3 viability, CellTiter-Glo ATP luminescence, 90 h; cytotoxicity (signal decrease), % at 8.35 µM; 14% of 5,600 active;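 active = mean signal decrease across replicates above about 35% based on untreated-well scatter, with enough replicates individually passing, limit read from the data; inconclusive = no rule stated though some were filed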
3T3 cytotox 2: kills mouse NIH/3T3 fibroblasts; inhibition, % at 24.9 µM; 56% of 5,600 active; shares compounds with T cruzi growth-1; NIH/3T3 viability, CellTiter-Glo ATP luminescence, 90 h; AID 651744;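 active = mean loss of cell viability signal at or above a set limit, and enough replicates individually reaching it; inconclusive = meets only the mean limit or only the replicate share; inactive = meets neither condition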
Large screens that a line does not name were inactive (follow-up assays come after a bar, where shown).

COc1ccccc1N1CCN(CC(=O)Nc2ccc([N+](=O)[O-])cc2C(=O)Nc2ccccc2F)CC1	none (no result: KDM4C inh, T cruzi growth-1)
CCC(C)Cn1c(CCCO)nc2ccccc21 (centres undefined)	none (no result: KDM4C inh, T cruzi growth-1)
CN(C)C(=O)c1cccc(-c2ccc([C@H]3[C@H](CO)N4CCCCN(C(=O)C5CCCC5)C[C@@H]34)cc2)c1	T cruzi growth-1 inconclusive (no result: KDM4C inh, IDH1 mut inh) | T cruzi growth-2 99.1 | T cruzi growth-3 inactive | 3T3 cytotox inactive | 3T3 cytotox 2 inactive
C[C@H]1CCCCO[C@H](CN(C)S(=O)(=O)c2ccc(Cl)cc2)[C@@H](C)CN([C@@H](C)CO)C(=O)c2cc(NS(=O)(=O)c3ccc(Cl)cc3)ccc2O1	none
C/C=C/c1ccc([C@@H]2[C@@H](CO)N(C(C)=O)[C@H]2CN(CC)C(=O)CC)cc1	T cruzi growth-1 101 (no result: IDH1 mut inh) | T cruzi growth-2 106 | T cruzi growth-3 inactive | 3T3 cytotox inactive | 3T3 cytotox 2 inactive
Cc1cc(Br)ccc1NC(=O)CSc1nnc(N)s1	none (no result: KDM4C inh, T cruzi growth-1)
CC(=O)C(C#N)C(=O)Nc1ccc(OC(F)(F)F)cc1 (centres undefined)	none (no result: KDM4C inh, T cruzi growth-1)
C[C@@H]1CCCCO[C@H](CN(C)C(=O)Nc2ccc(C(F)(F)F)cc2)[C@H](C)CN([C@H](C)CO)C(=O)c2cc(NS(C)(=O)=O)ccc2O1	none
C[C@H](CO)N1C[C@H](C)[C@@H](CN(C)CC2CCCCC2)Oc2ccc(NS(=O)(=O)c3ccc(F)cc3)cc2CC1=O	T cruzi growth-1 107 | T cruzi growth-2 107 | T cruzi growth-3 inactive | 3T3 cytotox inactive | 3T3 cytotox 2 104
C[C@H]1CN([C@@H](C)CO)C(=O)c2cccc(NC(=O)Nc3ccc(C(F)(F)F)cc3)c2O[C@H]1CN(C)Cc1ccc(Oc2ccccc2)cc1	none
C[C@@H]1CCCCO[C@H](CN(C)C(=O)c2ccccc2)[C@H](C)CN([C@H](C)CO)C(=O)c2cc(NC(=O)C3CCCCC3)ccc2O1	none
C[C@H]1CN([C@@H](C)CO)S(=O)(=O)c2ccc(C3=CCCC3)cc2O[C@@H]1CN(C)C(=O)c1ccc(F)cc1	none (no result: T cruzi growth-1)
C[C@H](CO)N1C[C@H](C)[C@@H](CN(C)Cc2ccc(Cl)c(Cl)c2)Oc2ccc(NC(=O)CCCCCC(=O)Nc3ccccc3N)cc2CC1=O	none (no result: T cruzi growth-1)
C[C@@H]1CCCCO[C@@H](CN(C)Cc2ccc3c(c2)OCO3)[C@H](C)CN([C@H](C)CO)C(=O)c2cc(NC(=O)Nc3ccccc3)ccc2O1	T cruzi growth-1 inconclusive | T cruzi growth-2 99.5 | T cruzi growth-3 104.9 | 3T3 cytotox inactive | 3T3 cytotox 2 104.2
CCC(=O)N1CC[C@H]2[C@@H]1c1cc(-c3cccc(F)c3)ccc1N(C)[C@H]2CO	none (no result: IDH1 mut inh)
CCC(=O)N1CCN(c2ccc(Cl)cc2NC(=O)COc2ccc(Br)cc2)CC1	none (no result: KDM4C inh, T cruzi growth-1)
CCCOc1ccc(-c2nc(SCC(=O)O)n[nH]2)cc1	none (no result: KDM4C inh, T cruzi growth-1)
COC(=O)c1ccccc1NC(=O)CSc1nnc(-c2ccccc2O)n1-c1ccccc1	none (no result: KDM4C inh, T cruzi growth-1)
C[C@@H]1CN([C@H](C)CO)C(=O)c2cc(NC(=O)Nc3ccccc3)ccc2O[C@@H](C)CCCCO[C@H]1CN(C)Cc1ccc2c(c1)OCO2	none (no result: IDH1 mut inh)
CN1CCN(C(=O)CN(c2cccc([N+](=O)[O-])c2)S(C)(=O)=O)CC1	none (no result: KDM4C inh, T cruzi growth-1)
O=C(c1ccc2c(c1)OCO2)N1CCCCN2[C@@H](CO)[C@@H](c3ccc(-c4ccccc4)cc3)[C@@H]2C1	T cruzi growth-1 103.6 (no result: IDH1 mut inh) | T cruzi growth-2 99.8 | T cruzi growth-3 inactive | 3T3 cytotox inconclusive | 3T3 cytotox 2 101.7
COc1ccc(-c2nc3ccccc3s2)cc1NC(=O)COc1ccc(Br)cc1	none (no result: KDM4C inh, T cruzi growth-1)
C[C@@H]1CCCCO[C@@H](CN(C)C(=O)C2CCCCC2)[C@H](C)CN([C@H](C)CO)C(=O)c2cc(NC(=O)Nc3ccc(C(F)(F)F)cc3)ccc2O1	none
CCn1c(SCC(=O)Nc2ccc(Br)cc2C)nnc1-c1ccccc1F	none (no result: KDM4C inh, T cruzi growth-1)
C[C@@H]1CN([C@H](C)CO)C(=O)c2cc(C3=CCCCC3)cnc2O[C@@H]1CN(C)S(C)(=O)=O	none
COc1ccc(S(=O)(=O)Nc2ccc3c(c2)CC(=O)N([C@@H](C)CO)C[C@@H](C)[C@H](CN(C)Cc2ccccc2)O3)cc1	T cruzi growth-1 113.0 | T cruzi growth-2 108.2 | T cruzi growth-3 inactive | 3T3 cytotox inactive | 3T3 cytotox 2 inactive
C[C@H]1CCCCO[C@H](CN(C)S(=O)(=O)c2ccccc2)[C@@H](C)CN([C@@H](C)CO)C(=O)c2cc(NC(=O)Cc3ccccc3)ccc2O1	none (no result: T cruzi growth-1)
Cc1ccccc1S(=O)(=O)N1CCCCN2[C@H](CO)[C@H](c3ccc(-c4ccccc4)cc3)[C@@H]2C1	none (no result: KDM4C inh, IDH1 mut inh)
C[C@@H]1CCCCO[C@H](CN(C)C(=O)Nc2ccc(F)cc2)[C@H](C)CN([C@H](C)CO)C(=O)c2cc(NC(=O)CCC(F)(F)F)ccc2O1	T cruzi growth-1 97.5 (no result: IDH1 mut inh) | T cruzi growth-2 inactive | T cruzi growth-3 inactive | 3T3 cytotox inactive | 3T3 cytotox 2 31.5
COc1cccc(C#Cc2cnc3c(c2)C(=O)N([C@@H](C)CO)C[C@H](C)[C@@H](CN(C)C(=O)C2CCCCC2)O3)c1	T cruzi growth-1 117.0 (no result: IDH1 mut inh) | T cruzi growth-2 107.3 | T cruzi growth-3 inactive | 3T3 cytotox inactive | 3T3 cytotox 2 inactive
CN1c2ccc(-c3ccc(F)cc3)cc2[C@@H]2[C@@H](CCN2C(=O)Cc2cccnc2)[C@H]1CO	T cruzi growth-1 115 (no result: IDH1 mut inh) | T cruzi growth-2 117 | T cruzi growth-3 103 | 3T3 cytotox inactive | 3T3 cytotox 2 inactive
COc1cccc(-c2ccc([C@@H]3[C@H](CO)N4CCCCN(C(=O)c5ccc6c(c5)OCO6)C[C@@H]34)cc2)c1	T cruzi growth-1 98.0 (no result: IDH1 mut inh) | T cruzi growth-2 106.7 | T cruzi growth-3 inactive | 3T3 cytotox inactive | 3T3 cytotox 2 102.9
CN(C)C(=O)c1ccc(-c2ccc3c(c2)[C@@H]2[C@@H](CCN2C(=O)C2CCOCC2)[C@@H](CO)N3C)cc1	T cruzi growth-1 101.6 (no result: IDH1 mut inh) | T cruzi growth-2 106.9 | T cruzi growth-3 inactive | 3T3 cytotox inactive | 3T3 cytotox 2 inactive
COc1ccccc1-c1ccc2c(c1)O[C@@H](CN(C)S(=O)(=O)c1ccc(C)cc1)[C@H](C)CN([C@H](C)CO)S2(=O)=O	T cruzi growth-1 127 | T cruzi growth-2 105 | T cruzi growth-3 103 | 3T3 cytotox inactive | 3T3 cytotox 2 45
